From ChEMBL document CHEMBL1134949, “New irreversible adenosine A(1) antagonists based on FSCPX” (Bioorg Med Chem Lett, 2002)
pIC50, pKd: −log10 of the molar value. Where “and” joins values, the source holds several entries; their conditions need not be identical. Identical values can stand only once.

What was measured:
[1] = target: T1, Adenosine receptor A1 (Homo sapiens) (UniProt P30542); assay: Percentage loss of [3H]DPCPX binding to Adenosine A1 receptor in the presence of Xanthine derivative at 100 nM from DDT1 MF2 cells; format: cell-based
T1 sequence (whole entry): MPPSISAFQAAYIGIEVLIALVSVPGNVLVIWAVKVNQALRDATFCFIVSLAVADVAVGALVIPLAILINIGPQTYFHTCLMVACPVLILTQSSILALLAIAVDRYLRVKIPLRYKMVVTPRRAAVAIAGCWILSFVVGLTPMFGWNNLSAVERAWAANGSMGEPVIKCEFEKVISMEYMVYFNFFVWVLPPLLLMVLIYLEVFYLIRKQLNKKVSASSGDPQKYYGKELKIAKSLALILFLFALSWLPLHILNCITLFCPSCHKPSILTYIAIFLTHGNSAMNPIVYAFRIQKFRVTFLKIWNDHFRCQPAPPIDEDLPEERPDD
Outline: (§1)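 DDT1 MF-2 cells preincubated with or without antagonist (5 or 100 nM) for 30 min at 30 °C, then 10 cell wash cycles to remove unbound ligand. Membranes then prepared and assayed for [3H]DPCPX Bmax and KD. Receptor loss is the reduction in Bmax versus control. Mean ± SE, n = 3-6.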

[2] = target: T1, Adenosine receptor A1 (Homo sapiens); assay: Percentage loss of [3H]-DPCPX binding to Adenosine A1 receptor in the presence of Xanthine derivative at 5 nM from DDT1 MF2 cells; format: cell-based; outline: as §1
[3] = Equilibrium dissociation constant for [3H]DPCPX binding to Adenosine A1 receptor from DDT1 MF2 cell membranes
[4] = Inhibitory concentration against [3H]DPCPX binding to Adenosine A1 receptor from DDT1 MF2 cells

Structure (SMILES)	Loss [1]	Loss [2]	pKd [3]	pIC50 [4]
CCCn1c(=O)c2nc(C3CCCC3)[nH]c2n(CCCCC(=O)c2ccc(S(=O)(=O)F)cc2)c1=O	73%	51%		
CCCn1c(=O)c2nc(C3CCCC3)[nH]c2n(CCCNC(=O)c2ccc(S(=O)(=O)F)cc2)c1=O			9.44 and 9.51	7.68
CCCn1c(=O)c2nc(C3CC4CCC3C4)[nH]c2n(CCCCC(=O)c2ccc(S(=O)(=O)F)cc2)c1=O (stereo not drawn)	81%	50%		
CCCn1c(=O)c2nc(C3CCCCC3)[nH]c2n(CCCCC(=O)c2ccc(S(=O)(=O)F)cc2)c1=O	78%	56%		
